The source of these data is ChEMBL document CHEMBL1124112, “Indoline analogues of idazoxan: potent alpha 2-antagonists and alpha 1-agonists” (J Med Chem, 1988).

The target in assay [1] is T1, Adrenergic receptor alpha-2 (Rattus norvegicus) (UniProt P22086+P19328+P22909). The assay can be described thus: Antagonist potency towards alpha-2 adrenergic receptor determined as the dose required to produce a two fold shift of the dose-response curve to UK-14304 on the twitch response of the vas deferens (in vitro);AG- agonist. To be noted: filed as agonist. Type of assay: functional, tissue-based.

Assay [2] deals with Adrenergic receptor alpha-1 (Rattus norvegicus) (UniProt P15823+P23944+P43140). The assay can be described thus: Agonism at alpha-1 adrenergic receptor, determined as the dose required to produce a two fold shift of the cirazoline on diastolic blood pressure. It counts as functional, tissue-based. To be noted: Artery.
For assay [3], the system named is Adrenergic receptor alpha-2 (Rattus norvegicus). The assay can be described thus: Agonism at alpha-2 adrenergic receptor, determined as dose required to produce a two fold shift of the cumulative dose-response curve to UK-14304 on the twitch response in rat vas deferens.
The subject of assay [4] is Rattus norvegicus. The experiment in a line: In vivo ED40 is the raising diastolic blood pressure by 40 mm Hg in pithed rats. (postjunctional). Type of assay: functional. To be noted: Artery. In a few lines:
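Pithed rats, compound given iv in cumulative doses. ED40 is the dose (μg/kg) raising diastolic blood pressure by 40 mmHg. Separate groups of rats (n = 4-6).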

For assay [5], the system named is Rattus norvegicus. The experiment in a line: In vivo antagonist dose producing two fold shift of cirazoline in pithed rats. (postjunctional);AG- agonist. To be noted: filed as agonist. Type of assay: functional, organism-based. In a few lines: (§1)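 Pithed rats, iv. Antagonist given before a cumulative dose-response curve to cirazoline on diastolic blood pressure. DR2 is the antagonist dose (μg/kg) giving a twofold rightward shift. Separate groups of rats (n = 4-6).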

The test system of assay [6] is Rattus norvegicus. The assay can be described thus: In vivo dose required to inhibit vas deferens contraction by 25% after pretreatment with prazosin in pithed rats. (prejunctional). Type of assay: functional. Put shortly:
(§2)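 Pithed rats pretreated with prazosin (1 mg/kg). Compound given iv in cumulative doses. ED25 is the dose (μg/kg) inhibiting vas deferens contraction by 25%. Separate groups of rats (n = 4-6).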

For assay [7], the target named is T1, Adrenergic receptor alpha-2 (Rattus norvegicus). The assay can be described thus: Antagonism at alpha-2 adrenergic receptor, determined as dose required to produce a two fold shift of the dose-response curve to UK-14304 on the twitch response in rat vas deferens. It counts as functional, tissue-based. Put shortly:
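Pithed rats, iv. Antagonist given before a cumulative dose-response curve to UK-14,304 on the vas deferens twitch response. DR2 is the antagonist dose (μg/kg) giving a twofold shift of the curve. Separate groups of rats (n = 4-6).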

In assay [8] the test system is Rattus norvegicus. The assay can be described thus: In vivo antagonist dose producing two fold shift of cirazoline in pithed rats. (postjunctional); AG- agonist. Type of assay: functional, organism-based. To be noted: filed as agonist. Put shortly: as §1
The test system of assay [9] is Rattus norvegicus. The assay can be described thus: In vivo dose required to inhibit vas deferens contraction by 25% after pretreatment with prazosin in pithed rats. (prejunctional); ant- antagonist. To be noted: filed as antagonist. Type of assay: functional, organism-based. Put shortly: as §2
The subject of assay [10] is Rattus norvegicus. The experiment in a line: In vivo antagonist dose producing two fold shift of UK-14,304 in pithed rats. (prejunctional).
Assay [11] relates to Adrenergic receptor alpha-1 (Rattus norvegicus). The experiment in a line: […] towards alpha-1 adrenergic receptor determined as the dose required to produce a two fold shift of the cirazoline on diastolic blood pressure (in vitro). To be noted: Artery.

T1 sequence (P19328 whole entry, looked up): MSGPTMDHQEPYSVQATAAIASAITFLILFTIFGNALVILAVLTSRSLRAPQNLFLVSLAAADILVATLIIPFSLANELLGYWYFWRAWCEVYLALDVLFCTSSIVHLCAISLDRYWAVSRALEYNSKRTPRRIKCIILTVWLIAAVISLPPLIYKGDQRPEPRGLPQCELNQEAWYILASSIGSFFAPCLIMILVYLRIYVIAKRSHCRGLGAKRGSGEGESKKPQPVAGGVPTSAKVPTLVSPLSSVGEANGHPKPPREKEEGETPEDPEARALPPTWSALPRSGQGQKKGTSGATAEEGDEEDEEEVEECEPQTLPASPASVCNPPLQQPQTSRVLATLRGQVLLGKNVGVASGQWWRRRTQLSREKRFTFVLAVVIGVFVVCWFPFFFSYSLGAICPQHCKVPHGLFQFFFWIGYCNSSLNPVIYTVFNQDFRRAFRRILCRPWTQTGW
T1 sequence (P22086 whole entry, looked up): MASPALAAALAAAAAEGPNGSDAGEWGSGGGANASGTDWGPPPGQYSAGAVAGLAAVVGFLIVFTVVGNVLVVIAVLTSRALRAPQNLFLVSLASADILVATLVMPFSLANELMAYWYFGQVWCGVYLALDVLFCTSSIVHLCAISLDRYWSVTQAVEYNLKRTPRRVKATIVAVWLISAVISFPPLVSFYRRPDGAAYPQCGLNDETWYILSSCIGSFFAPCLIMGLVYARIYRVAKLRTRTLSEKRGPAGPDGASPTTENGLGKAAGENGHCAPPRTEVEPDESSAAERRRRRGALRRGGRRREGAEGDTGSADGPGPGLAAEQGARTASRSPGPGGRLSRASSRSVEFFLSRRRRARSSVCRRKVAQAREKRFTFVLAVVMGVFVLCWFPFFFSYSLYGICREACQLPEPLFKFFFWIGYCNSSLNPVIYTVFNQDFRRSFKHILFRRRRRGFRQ
T1 sequence (P22909 whole entry, looked up): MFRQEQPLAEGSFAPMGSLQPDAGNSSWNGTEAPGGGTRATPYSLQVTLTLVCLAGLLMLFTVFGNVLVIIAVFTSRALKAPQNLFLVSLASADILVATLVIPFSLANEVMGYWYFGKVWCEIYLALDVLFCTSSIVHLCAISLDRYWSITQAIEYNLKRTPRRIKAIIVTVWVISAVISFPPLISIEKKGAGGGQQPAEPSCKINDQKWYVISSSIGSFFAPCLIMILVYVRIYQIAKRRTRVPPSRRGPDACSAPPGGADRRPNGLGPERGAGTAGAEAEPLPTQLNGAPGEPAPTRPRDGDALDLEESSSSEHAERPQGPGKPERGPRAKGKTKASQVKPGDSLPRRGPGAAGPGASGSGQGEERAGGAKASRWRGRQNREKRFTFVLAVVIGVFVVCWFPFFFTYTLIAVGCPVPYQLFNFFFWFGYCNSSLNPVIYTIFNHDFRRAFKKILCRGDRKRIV

`COc1cccc2c1N(C)C(C1=NCCN1)C2` (stereo not drawn): the Prejunctional antagonist potency entry in assay [1] is “Agonist”. Besides, the Postjunctional agonist potency in [2] was 8. Further, in assay [3], the Prejunctional agonist potency was found to be 0.4.

`CN1c2cccc(O)c2CC1C1=NCCN1` (stereo not drawn): the Prejunctional antagonist potency result in assay [1] is “Agonist”. In addition, the Postjunctional agonist potency in assay [2] was 6.7. The ED40 was 0.3 µg/kg with Rattus norvegicus [4] and “Agonist” in the assay on Rattus norvegicus [5]. Further, the ED25 in the assay with Rattus norvegicus [6] worked out at 0.2 µg/kg. Also, the Prejunctional agonist potency in assay [3] worked out at 0.16.

As for `CN1c2ccc(Cl)cc2CC1C1=NCCN1` (stereo not drawn), in [7], the Prejunctional antagonist potency was found to be 6.8. For the same compound, the Postjunctional agonist potency in [2] was 2. The ED40 is 14.3 µg/kg in the assay on Rattus norvegicus [4] and “Agonist” with Rattus norvegicus [8]. Besides, in the assay on Rattus norvegicus [9], the ED25 entry was “Antagonist”. Besides, the DR2 in the assay with Rattus norvegicus [10] turned out to be 0.0127 mg/kg. The Prejunctional agonist potency in assay [3] is 0.

Turning to `CCN1c2ccc(Cl)cc2CC1C1=NCCN1` (stereo not drawn), the Prejunctional antagonist potency in assay [7] worked out at 8. In addition, in [2], the Postjunctional agonist potency worked out at 5. Moreover, the ED40 in the assay on Rattus norvegicus [4] is 4.2 µg/kg; in the assay with Rattus norvegicus [8], “Agonist”. Also, the ED25 result in the assay on Rattus norvegicus [9] was “Antagonist”. In the assay on Rattus norvegicus [10], the DR2 stood at 0.0059 mg/kg. In addition, the Prejunctional agonist potency in assay [3] is 0.

Consider `c1ccc2c(c1)CC(C1=NCCN1)C2`, for which the Prejunctional antagonist potency in assay [7] is 0.4. Also, in [2], the Postjunctional agonist potency amounted to 0. Moreover, in assay [11], the Postjunctional antagonist potency is 0.8. In addition, the Prejunctional agonist potency in assay [3] stood at 0.

As to `CNC[C@H](O)c1cccc(O)c1` [PHENYLEPHRINE], in the assay with Rattus norvegicus [4], the ED40 came to 0.9 µg/kg.

Take `CN1c2c(Cl)cccc2CC1C1=NCCN1` (stereo not drawn): in assay [1], the Prejunctional antagonist potency result was “Agonist”. The Postjunctional agonist potency in assay [2] turned out to be 3.5. Also, the ED40 was 1.4 µg/kg in the assay with Rattus norvegicus [4] and “Agonist” in the assay with Rattus norvegicus [8]. Besides, in the assay on Rattus norvegicus [6], the ED25 is 2.2 µg/kg. In [3], the Prejunctional agonist potency worked out at 0.3.

For the compound `c1ccc2c(c1)CC(C1=NCCN1)O2` (stereo not drawn), the Prejunctional antagonist potency in assay [7] came out at 1.7. Besides, in [2], the Postjunctional agonist potency stood at 0.01. Besides, the Postjunctional antagonist potency in assay [11] worked out at 0.16. Also, in assay [3], the Prejunctional agonist potency was found to be 0.

For `COc1cccc2c1CC(C1=NCCN1)N2C` (stereo not drawn), the Prejunctional antagonist potency in [7] worked out at 0.27. In addition, in assay [2], the Postjunctional agonist potency was determined as 0.62. Moreover, in assay [3], the Prejunctional agonist potency was 0.

As to `c1ccc(COCCN2c3ccccc3CC2C2=NCCN2)cc1` (stereo not drawn), the Prejunctional antagonist potency in assay [7] came out at 0.05. Moreover, in assay [2], the Postjunctional agonist potency was determined as 0. For the same compound, the Postjunctional antagonist potency in [11] came out at 18. Moreover, in [3], the Prejunctional agonist potency was 0.

On to `CCC1(C2=NCCN2)Cc2ccccc2N1C` (stereo not drawn), for which the Prejunctional antagonist potency in [7] is 0.005. For the same compound, in assay [2], the Postjunctional agonist potency was determined as 0. Also, the Postjunctional antagonist potency in assay [11] was under 0.012. For the same compound, the Prejunctional agonist potency in [3] turned out to be 0.

In the case of `CN1c2cccc(Br)c2CC1C1=NCCN1` (stereo not drawn), the Prejunctional antagonist potency result in [1] is “Agonist”. In assay [2], the Postjunctional agonist potency is 3.4. This compound also had an ED40 in the assay on Rattus norvegicus [4] of 0.3 µg/kg. In addition, the ED25 with Rattus norvegicus [6] was 1.1 µg/kg. In addition, the Prejunctional agonist potency in [3] was found to be 0.34.

For `CN1c2cc(Cl)ccc2CC1C1=NCCN1` (stereo not drawn), the Prejunctional antagonist potency entry in [1] was “Agonist”. Also, in assay [2], the Postjunctional agonist potency was determined as 0.67. In addition, the Prejunctional agonist potency in assay [3] came out at 0.019.

In the case of `CN1c2cccc(F)c2CC1C1=NCCN1` (stereo not drawn), the Prejunctional antagonist potency entry in assay [1] was “Agonist”. The Postjunctional agonist potency in assay [2] stood at 6. Moreover, in the assay on Rattus norvegicus [5], the ED40 entry is “Agonist”. Moreover, the ED25 in the assay on Rattus norvegicus [6] was 0.8 µg/kg. Moreover, the DR2 in the assay with Rattus norvegicus [10] was 0.0008 mg/kg. For the same compound, the Prejunctional agonist potency in [3] came out at 1.

`Nc1cc(Cl)c(N=C2NCCN2)c(Cl)c1` [APRACLONIDINE] registered an ED40 in the assay with Rattus norvegicus [4] of 0.7 µg/kg. In addition, the ED25 in the assay with Rattus norvegicus [6] turned out to be 0.4 µg/kg.

`CCN1c2ccccc2CC1(C)C1=NCCN1` (stereo not drawn): the Prejunctional antagonist potency in assay [7] worked out at 0.1. In assay [2], the Postjunctional agonist potency turned out to be 0.03. The Prejunctional agonist potency in assay [3] is 0.
